# High-throughput results as filed in PubChem BioAssay.
# FGF22 binding: binders of human FGF22 protein, primary screen, FGF22 synaptogenesis inhibitor project, biophysical, thermal shift, single point; Fibroblast growth factor 22 (Homo sapiens), Q9HCT0; recombinant FGF22 thermal shift, SYPRO orange fluorescence; percent of sucrose octasulfate shift, DMSO zero; activity (Tm shift, normalised), % at 9.99 µM; 340,000 compounds, 1.5% hits;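 active = mean Tm shift, scaled 0 neutral to 100 positive control, at about 1.3% or above, every replicate too, limit read from the data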
# Target sequence (Q9HCT0 whole entry, looked up): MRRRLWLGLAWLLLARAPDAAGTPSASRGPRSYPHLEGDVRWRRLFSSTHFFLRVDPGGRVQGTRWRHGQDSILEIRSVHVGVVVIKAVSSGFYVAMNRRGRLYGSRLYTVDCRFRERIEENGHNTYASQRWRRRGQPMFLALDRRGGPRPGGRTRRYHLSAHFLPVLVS
# Env fusion inh: inhibitors of HIV-1 Env-driven cell-cell fusion, primary screen, HeLa-JRFL effector, CEM21 target cells, luciferase; inhibition, % at 12.3 µM; 360,000 compounds, 1.1% hits; AID 651610, 2012;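 active = mean replicate inhibition score of at least 50 and every replicate individually at or above 50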;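 note: 0% = plate neutral controls and 100% = maraviroc near 300 nM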
# rRNA inh HTS: reduced GFP signal of wild-type E. coli, primary screen, bacterial rRNA inhibitor project, GFP/RFP fluorescence, OD600, single point. E. coli WT GFP vs humanized-ribosome RFP mutants, 24 h; hits give low values; DMSO median 0, no signal -100. GFP signal change (wild-type ribosome), % (concentration not given with the values). 350,000 compounds, 1.6% hits;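 active = significant combined selectivity score with lowered wild-type GFP, culture density cut under 30%, mutant RFP and density less affected; inactive = any of these conditions unmet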
# ERAP1 inh: human ERAP1 aminopeptidase inhibitors, primary screen, biochemical, single point, plate reader; Endoplasmic reticulum aminopeptidase 1 (Homo sapiens), Q9NZ08; recombinant ERAP1, Leu-AMC fluorescence, 60 min; inhibition, % at 10.7 µM; 340,000 compounds, 0.15% hits; AID 652197, 2013;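 active = mean replicate inhibition of at least 30%, or all replicates individually reaching that 30% level; inactive = mean below 30% and not every replicate reaching it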;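 note: 0% = neutral control wells and 100% = L-leucinethiol positive control wells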
# PGC1a acetyl inh: inhibitors of PGC1a acetylation signal, primary screen, cell-based, U2OS, AlphaScreen, inhibitor mode. AlphaScreen anti-acetyl-lysine; with virally co-expressed GCN5 acetyltransferase. inhibition, % at 15.6 µM. 350,000 compounds, 0.17% hits. AID 651687, 2012;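 active = every replicate shows inhibition of at least 40%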;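 note: 0% = neutral control wells and 100% = positive control wells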
# Cneo AK release: Cryptococcus neoformans cell lysis inducers, primary screen, AK release luminescence, single concentration. C. neoformans lysis, adenylate kinase release luminescence, 4 h; normalised: neutral wells 0, clomiphene wells 100. lysis activity, % at 15 µM. 360,000 compounds, 0.2% hits;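 active = mean lysis activity across replicates of at least 80%, whatever share of replicates individually reach that level; inactive = mean lysis activity below 80%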
#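 Signal: Adenylate kinase release luminescence | Assay system: Log-phase Cryptococcus neoformans yeast cells | Input: Cells at 5 × 10^6 per mL | Buffer or medium: Fresh YPD growth medium | Compound: Single dose | Schedule: Static 4 h at 37 °C with compound, 1 h detection | Controls: Clomiphene | Read-out: Luminescence rise reflecting yeast cell lysis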
# * marks the source's active call; other numbers are inactive results; ? = inconclusive; . = no result given; [ ] = another dose, or the depositor's remark. Sampled rows, rich in hits. Any-hit rate of the full collection: about 3.5%.
SMILES,FGF22 binding,Env fusion inh,rRNA inh HTS,ERAP1 inh,PGC1a acetyl inh,Cneo AK release
CC(C)(C)CC(C)(C)N=C1Nc2cc(Cl)c(Cl)cc2NC12C[C@H]1CCC(=O)N3CC[C@@H](C2)[C@@H]13 (stereo partly specified),0,58*,8,0,2,0
COc1ccccc1OCC(=O)NNC(=O)CCCC(=O)NNC(=O)COc1ccccc1OC,0,3,12,.,-3,5
Cc1cccc(NC(=O)CSc2nnc(-c3n[nH]c4ccccc34)o2)c1,1,-7,-12,7,.,.
CCOC(=O)CSc1nnc(CNC(=O)c2ccc(S(=O)(=O)N(C)C)cc2)n1C,0,-5,8,0,10,.
Cc1noc(C)c1S(=O)(=O)N(C)C[C@H]1OCCCC[C@@H](C)Oc2ccc(NC(=O)Nc3ccc(C(F)(F)F)cc3)cc2C(=O)N([C@@H](C)CO)C[C@H]1C,0,44[16.7 µM],-2,-1,6,0
O=C(OCc1cc([N+](=O)[O-])cc2c1OCOC2)c1cccnc1SC(F)F,0,13,2,2,.,.
COc1ccc(/C=C(\C#N)C(=O)OCC(=O)NC2CC2)cc1,44*,17,16,0,.,.
CC(=O)Nc1cc2c(cc1Cl)Cc1cc(Cl)ccc1-2,43*,?,-1,2,5,1
CN(C)C(=O)c1ccc(-c2ccc([C@@H]3[C@H](C#N)N(S(C)(=O)=O)[C@H]3CO)cc2)cc1,0,.,2,-1,-1,3
COc1ccc(C(=O)c2c(C)c3cc(C)ccc3n2CC(O)CN2CCOCC2)cc1 (stereo unspecified),44*,-33,-41,-3,.,.
CCC(C)(C(=O)NC1CCCCC1)N(Cc1cccs1)C(=O)c1ccccn1 (stereo unspecified),0,-5,10,-4,-10,.
CCN(CC)C(=O)[C@H]1CC(CC(=O)NCCc2ccccn2)C(=O)N2CCc3c([nH]c4ccc(OC)cc34)[C@]12C (stereo partly specified),0,-6,-9,4,6,1
O=C(CC1Sc2ccccc2NC1=O)NNc1cc(Cl)ccc1Cl (stereo unspecified),0,17,-4,-7,4,1
O=C(CCCCCN1C(=O)[C@@H]2Cc3ccccc3CN2C1=O)Nc1cccc(F)c1,0,5,-35*,3,.,1
O=C(/C=C/c1ccccc1)Nc1scc(-c2ccccc2)c1C(=O)O,.,-5,-44,9,-6,.
Cc1ccc(S(=O)(=O)N2CCN(C(=O)COC(=O)C3(C)CC3(Cl)Cl)CC2)c(C)c1 (stereo unspecified),0,0,-36,-2,2,0
COc1ccccc1N(C(=O)c1snc(C(N)=O)c1N)C(C(=O)NCc1ccccc1)c1ccc(O)cc1 (stereo unspecified),0,4,-11,-7,.,12
CCOC(=O)N1C(=O)[C@@](c2ccc(Cl)cc2)(C(C)C)N1C(=O)OCC,0,-24,-6,-5,31,1
COc1ccccc1-c1cc(NC=O)c2ncc(-c3cccc(C(C)=O)c3)n2c1,-1,67*,-2,-3,-9,-2
O=C(c1cccnc1)N1CCC(Oc2ccc(C(=O)N3CCCC(O)C3)cc2)CC1 (stereo unspecified),0,-4,9,12,7,111*
CCc1nnc(NC(=O)c2cccc(S(=O)(=O)N3CCN(c4ccccc4)CC3)c2)s1,.,.,.,.,.,4
Cc1ccc(/C=N/NC(=O)CNC(=O)c2cccc([N+](=O)[O-])c2C)o1,43*,-7,14,-2,.,.
CSc1ccccc1NC(=O)CSc1n[nH]c(C)c1[N+](=O)[O-],0,-7,-30*,.,8,.
Cc1cccc(-c2ccc([C@H]3[C@H](CO)N4CCCCN(S(=O)(=O)c5ccccc5C)C[C@@H]34)cc2)c1,-1,.,-39*,-1,13,0
CCn1c(SCC(=O)Nc2ccc(OC)c(OC)c2)nnc1-c1cccs1,.,2,.,.,?,-1
SMILES,FGF22 binding,Env fusion inh,rRNA inh HTS,ERAP1 inh,PGC1a acetyl inh,Cneo AK release
Cc1cccc(N2CCN(C(=O)C3CCCCC3)CC2)c1C,.,.,.,.,-18,2
CC(=C/c1ccccc1)/C=N/n1c(C)n[nH]c1=S,0,59*,-8,-1,0,2
COc1ccc(C(=O)N/N=C/c2c(CO)cnc(C)c2O)cc1,44*,-4,1,33*,.,.
Cc1oc(-c2cccs2)nc1CN1CCC(C(=O)N2CCCC2)CC1,0,-7,15,2,.,.
CC(C)(C)OC(=O)N1CCC[C@H]1C(=O)NCc1ccc(Cl)cc1Cl,65*,8,-12,0,.,.
COc1ccccc1-n1c(=O)c(C#N)c(-c2ccc([N+](=O)[O-])cc2)c2cc(C(=O)c3cc(F)ccc3O)cnc21,1,6,-4,0,3,.
Cc1cc(C)n2nc(C(=O)OCC(=O)N(C)C3CCS(=O)(=O)C3)nc2n1 (stereo unspecified),0,.,.,0,4,0
C/C(=N\N1CCN(Cc2ccc(Cl)cc2)CC1)c1ccc(F)cc1,0,5,-18*,3,7,6
O=C(NC(Nc1nc2ccc([N+](=O)[O-])cc2s1)(C(F)(F)F)C(F)(F)F)c1cccnc1,1,123*,-58,4,.,.
Cc1nccn1-c1ccc(C(F)(F)F)cc1[N+](=O)[O-],43*,2,6,-5,-3,.
Cc1cc(C)cc(NC(=O)C2CCCN2C(=O)Oc2ccccc2)c1 (stereo unspecified),.,.,.,.,-9,1
O=C(CCN1C(=O)S/C(=C\c2cccs2)C1=O)Nc1nccs1,0,6,1,.,3,.
COc1ccc2c3c(n(C)c2c1)[C@H](CO)N(C(=O)Nc1ccccc1F)CC31CN(C(=O)c2ccccc2F)C1,.,.,6,-1,4,.
O=C(Nc1ccc2nn(-c3ccc(F)cc3)nc2c1)c1cccnc1,44*,-34,4,0,-23,.
